The values that follow come from PubChem BioAssay AID651627 (The Scripps Research Institute Molecular Screening Center, 2012).

The target of this experiment is Protein-arginine deiminase type-4 (Homo sapiens) (UniProt Q9UM07). The experiment in a line: residual PAD4 activity, irreversible binding – biochemical, dialysis, BAEE substrate, colorimetric citrulline readout, mechanism study for PAD4 inhibitor project, late-stage follow-up (AID 651627). Particulars: recombinant PAD4, dialysis, at 100 µM, stronger effect = lower value. In a few lines: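 Material: recombinant PAD4 enzyme; Medium: Tris buffer, pH 7.6, containing calcium and DTT; Reagent: BAEE substrate at 10 mM after dialysis; Doses: one dose, 100 µM; Times: 20 h dialysis, 15 min BAEE reaction at 37 °C; Detection: colorimetric citrulline detection, absorbance at 540 nm.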
Protein-arginine deiminase type-4 (Homo sapiens), sequence (Q9UM07 whole entry, looked up): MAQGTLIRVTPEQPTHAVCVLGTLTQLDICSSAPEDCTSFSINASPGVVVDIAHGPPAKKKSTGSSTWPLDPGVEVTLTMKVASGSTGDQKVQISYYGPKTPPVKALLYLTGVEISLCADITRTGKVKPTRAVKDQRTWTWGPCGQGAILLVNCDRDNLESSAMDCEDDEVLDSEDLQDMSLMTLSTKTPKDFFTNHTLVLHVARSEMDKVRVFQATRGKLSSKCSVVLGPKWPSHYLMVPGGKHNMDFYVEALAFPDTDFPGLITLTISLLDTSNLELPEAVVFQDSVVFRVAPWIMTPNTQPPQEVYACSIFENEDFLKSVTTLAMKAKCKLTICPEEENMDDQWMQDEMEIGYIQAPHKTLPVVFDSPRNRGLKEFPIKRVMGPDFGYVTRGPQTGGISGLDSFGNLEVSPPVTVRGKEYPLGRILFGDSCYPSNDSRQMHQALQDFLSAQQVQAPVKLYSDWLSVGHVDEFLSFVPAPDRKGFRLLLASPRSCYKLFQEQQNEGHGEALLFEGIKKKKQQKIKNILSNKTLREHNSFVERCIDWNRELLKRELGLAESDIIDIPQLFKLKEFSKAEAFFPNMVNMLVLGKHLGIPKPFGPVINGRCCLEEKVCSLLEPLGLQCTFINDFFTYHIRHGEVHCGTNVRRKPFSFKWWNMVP

For `COC1=C(Br)C(=O)c2ncccc2C1=O`, the residual activity after dialysis is 0%.

For the compound `NC1=CC(=O)c2cccnc2C1=O`, the residual activity after dialysis is 2%.

`NC1=CC(=O)c2ccc(-c3ccccn3)nc2C1=O`: the residual activity after dialysis is 12%.

For `NC1=CC(=O)c2ccc(-c3cccc(C(=O)O)n3)nc2C1=O`, the residual activity after dialysis is 0%.

Regarding `COC(=O)c1cccc(-c2ccc3c(n2)C(=O)C(N)=CC3=O)n1`, the residual activity after dialysis is 13%.
